Test results as given in paper PMC10704080 (Journal of Advanced Research, 2023).

What was measured:
[1] = Cytotoxicity in HEK293 cells; type: cell-based; details: human
Procedure, shortened: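 HEK293 cells (ATCC CRL-1573) counted by haemocytometer and seeded at 5000 cells/well into compound-containing plates in DMEM plus 10% FBS. Incubated 20 h at 37 °C, 5% CO2. Resazurin added (25 μg/mL final) for a further 3 h, then fluorescence read at ex 530/em 590 nm. Percent inhibition calculated against media-only and untreated-cell controls. CC50 fitted from dose-response curves with variable bottom, top and slope.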

[2] = tested on: human red blood cells (RBC); assay: Haemolytic activity in human red blood cells; type: cell-based; details: 1 h, 37 °C
Procedure, shortened: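 Human whole blood washed three times with 3 volumes of 0.9% NaCl, counted by haemocytometer, and resuspended in saline. Cells added to compound-containing plates, shaken 10 min, then incubated 1 h at 37 °C. Plates centrifuged at 1000 × g for 10 min to pellet cells and debris. Haemolysis read as supernatant absorbance at 405 nm.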

| Compound | CC50 at 20 h [1] [µg/mL] | RBC (HC10), concentration at 10% haemolytic activity [2] [µg/mL] |
| --- | --- | --- |
| O=C(CCCCCCCCCC[P+](c1ccccc1)(c1ccccc1)c1ccccc1)Nc1ccc(O)c(O)c1 [Compound 11e, (11-((3,4-dihydroxyphenyl)amino)-11-oxoundecyl)triphenylphosphonium bromide] | 22.4 |  |
| CC[C@H](C)[C@H](NC(=O)CN)C(=O)NCC(=O)N[C@@H](C)C(=O)N[C@H](C(=O)N[C@@H](CC(C)C)C(=O)N[C@@H](CCCCN)C(=O)N[C@H](C(=O)N[C@@H](CC(C)C)C(=O)N[C@H](C(=O)N[C@H](C(=O)NCC(=O)N[C@@H](CC(C)C)C(=O)N1CCC[C@H]1C(=O)N[C@@H](C)C(=O)N[C@@H](CC(C)C)C(=O)N[C@H](C(=O)N[C@@H](CO)C(=O)N[C@@H](Cc1c[nH]c2ccccc12)C(=O)N[C@H](C(=O)N[C@@H](CCCCN)C(=O)N[C@@H](CCCNC(=N)N)C(=O)N[C@@H](CCCCN)C(=O)N[C@@H](CCCNC(=N)N)C(=O)N[C@@H](CCC(N)=O)C(=O)N[C@@H](CCC(N)=O)C(N)=O)[C@@H](C)CC)[C@@H](C)CC)[C@@H](C)O)[C@@H](C)O)C(C)C)C(C)C [Mellitin, melittin] |  | 2.7 |
